Measurements reported in article PMC7384521 (ACS chemical biology, 2020).

Key:
ENL(YEATS)-HiBiT [1] = test: HiBiT CETSA; type: cell-based
ENL YEATS [2] = target: T1, ENL YEATS (Homo sapiens, UniProt Q03111); test: HTRF histone-binding assay, ENL YEATS with H3K27cr
T1 sequence (Q03111 1-148): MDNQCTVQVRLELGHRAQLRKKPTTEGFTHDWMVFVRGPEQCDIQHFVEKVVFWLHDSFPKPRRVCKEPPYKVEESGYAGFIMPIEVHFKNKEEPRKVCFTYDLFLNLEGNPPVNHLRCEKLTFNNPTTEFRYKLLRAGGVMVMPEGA
Summary of the method: (§1)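 HTRF in 25 mM HEPES pH 7, 20 mM NaCl, 0.2% Pluronic F-127, 0.05% BSA, with 1 nM Eu-anti-His antibody and 8.9 nM APC-streptavidin. ENL: recombinant His-tagged ENL YEATS(1-148), 5 nM, with 13.3 nM biotinylated H3(13-32)K27cr. AF9: purchased AF9 YEATS, 5 nM, with 100 nM of the same peptide. Compound pin-transferred, incubated ≥2 h; 337 nm excitation, 665/620 nm ratio; percent inhibition scaled to vehicle (max) and no-peptide (min) wells.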

AF9 YEATS = target: T2, AF9 YEATS (Homo sapiens, UniProt P42568); test: HTRF histone-binding assay, AF9 YEATS with H3K27cr; conditions: read-out: IC50, HTRF AF9 YEATS crotonyl-lysine recognition
T2 sequence (P42568 1-138 limits assumed): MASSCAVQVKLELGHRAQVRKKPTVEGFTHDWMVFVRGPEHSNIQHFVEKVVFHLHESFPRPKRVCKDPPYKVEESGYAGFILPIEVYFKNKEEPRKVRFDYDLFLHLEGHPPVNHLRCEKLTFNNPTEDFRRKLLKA
Summary of the method: as §1

BRD4 bromodomain 1 (BD1) = test: HTRF histone-binding assay, BRD4 BD1 with tetra-acetyl H4
Summary of the method: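 BRD4 BD1 (purchased, 10 nM) with 13.3 nM tetra-acetylated H4. Buffer was 25 mM HEPES pH 7, 20 mM NaCl, 0.2% Pluronic F-127, 0.05% BSA; detection used 1 nM Eu-anti-His antibody plus 8.9 nM APC-streptavidin. Compound added by pin tool and incubated 2 h or more. Read at 337 nm excitation as the 665/620 nm emission ratio; percent inhibition relative to vehicle (maximum) and no-peptide (minimum) controls.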

YEATS4/GAS41 = test: Biolayer interferometry, immobilized biotin-YEATS4; type: binding; conditions: BLI
endogenous ENL protein = test: Immunoblot-based CETSA on endogenous ENL; type: cell-based; conditions: 80 μM, OCI/AML-2 cells, 1 hr
Summary of the method: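 CETSA on endogenous ENL followed a previously published protocol. Immunoblot detection used an anti-ENL rabbit monoclonal antibody (D9M4B) and an anti-GAPDH mouse monoclonal antibody (6C5).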

ENL YEATS [3] = target: T1, ENL YEATS; test: MALDI-TOF mass spectrometry for covalent adducts; conditions: high-resolution MALDI-TOF
SMARCA4(BD)-HiBiT = test: HiBiT CETSA of SMARCA4; type: cell-based; conditions: for luminescence of SMARCA4(BD)-HiBiT: OCI/AML-2 cells, 37 °C
Summary of the method: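 SMARCA4 bromodomain (residues 1426-1531) fused to HiBiT, stably expressed in OCI/AML-2 cells (alpha-MEM, 20% FBS) by lentiviral spinoculation: 2,000 rpm, 1 h, room temperature, 8 μg/mL polybrene. Cells were drug-treated at 37 °C without heating. Raw luminescence was read after adding Nano-Glo HiBiT lytic detection reagent.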

full-length ENL-HiBiT = test: HiBiT CETSA melt curve of full-length ENL-HiBiT; type: cell-based; conditions: HEK293T cells
AF9(YEATS)-HiBiT = test: ITDR at 37 °C of AF9; type: cell-based; conditions: OCI/AML-2 cells, 1 hour
ENL(YEATS)-HiBiT [4] = test: HiBiT CETSA performed on pre-lysed cells; conditions: cells lysed first, then treated; 37 °C

In the case of `O=C(/C=C/c1ccc(-n2ccnc2)cc1)N1CCN(C(=O)c2ccco2)CC1` [sCGT990], the “concentration required to reliably elevate ENL(YEATS)-HiBiT luminescence” value (ENL(YEATS)-HiBiT [1]; living cells, dose-response) is reported as 80 µM, the “IC50, HTRF ENL YEATS association with H3K27cr” value (ENL YEATS [2]) is reported as 19 µM and the IC50 (AF9 YEATS) is reported as 62 µM. For the same molecule, the “inhibition of BRD4 BD1 association with tetra-acetyl H4” value (BRD4 bromodomain 1 (BD1)) was “does not inhibit”, the “binding to YEATS4/GAS41” value (YEATS4/GAS41) was “does not efficiently bind” and the “stabilization of endogenous ENL by immunoblot-based CETSA” value (endogenous ENL protein) was “weak, if any, stabilization”. The “covalent adducts with ENL YEATS” value (ENL YEATS [3]) was “unable to identify covalent adducts”.

With `O=C(/C=C/N1C[C@H]2C[C@@H]1CN2c1ccccn1)c1ccccc1O` [PFI-3] the “concentration required to elevate the luminescence from SMARCA4(BD)-HiBiT” value (SMARCA4(BD)-HiBiT; ITDR) was 80 µM and the “luminescence of SMARCA4(BD)-HiBiT” value (SMARCA4(BD)-HiBiT) was “able to elevate luminescence”.

`C[C@H]1CCCN1Cc1nc2cc(NC(=O)c3ccc4c(cnn4C)c3)ccc2[nH]1` [SGC-iMLLT] was tested, and the “ITDR luminescence, wild-type ENL YEATS” value (ENL(YEATS)-HiBiT [1]; 37 °C, HEK293T cells, 1 hour) was “dose-responsive increases in luminescence”, the “CETSA melt curve of ENL(YEATS)-HiBiT” value (ENL(YEATS)-HiBiT [1]; HEK293T cells, 1-hour treatment, luminescence normalized to 37 °C) was “rightward shift” and the “luminescence-based melt curve of full-length ENL-HiBiT” value (full-length ENL-HiBiT) was “did not affect”. The “ITDR luminescence, AF9(YEATS)-HiBiT” value (AF9(YEATS)-HiBiT) was “dose-dependent increases in luminescence”, the “luminescence of SMARCA4(BD)-HiBiT” value (SMARCA4(BD)-HiBiT) was “no such effect” and the “luminescence of ENL(YEATS)-HiBiT in cell lysates” value (ENL(YEATS)-HiBiT [4]) was “luminescence was increased”.

For “crotonylated histone peptide: peptide substrate, H3K27cr, used to treat cell lysates”, the “luminescence of ENL(YEATS)-HiBiT in cell lysates” value (ENL(YEATS)-HiBiT [4]) was “luminescence was increased”.
